ChEMBL document CHEMBL1156777, “Synthesis and antiprotozoal activity of cationic 1,4-diphenyl-1H-1,2,3-triazoles” (J Med Chem, 2010)

Columns and labels:
[1] = Selectivity index, ratio of IC50 for rat L6 cells to IC50 for Trypanosoma brucei rhodesiense STIB900; type: toxicity, cell-based; settings: read-out: Ratio IC50
In short: (§1)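 Each index is L6 IC50 divided by parasite IC50. L6 values are from the 70 h resazurin assay. T. b. rhodesiense STIB900 values are from the 70 h resazurin assay. P. falciparum K1 values are from erythrocytic-stage [³H]-hypoxanthine incorporation: 48 h drug exposure, then 24 h with label. L. donovani values are from the 72 h axenic amastigote CellTiter assay.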

L6 = assay: Cytotoxicity against rat L6 cells after 70 hrs by alamar blue assay; type: cell-based; settings: L6, 70 h
In short: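 Cells were exposed to serial dilutions for 70 h at 37 °C, 5% CO₂, then given resazurin for 2–3 h. IC50 came from sigmoidal curves; two independent runs in duplicate. Top concentration was 90 μg/mL, converted to μM by molecular weight.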

[2] = Selectivity index, ratio of IC50 for rat L6 cells to IC50 for Plasmodium falciparum K1; type: toxicity, cell-based; settings: read-out: Ratio IC50; in short: as §1
[3] = tested on: Trypanosoma brucei rhodesiense; assay: Antitrypanosomal activity against Trypanosoma brucei rhodesiense STIB900 after 70 hrs by alamar blue assay; type: functional, organism-based; settings: STIB900, 70 h
Plasmodium falciparum = assay: Antiplasmodial activity against chloroquine-resistant Plasmodium falciparum K1 infected in human erythrocytes after 48 hrs assessed as [3H]hypoxanthine incorporation by liquid scintillation counting; type: functional, organism-based
Leishmania donovani = assay: Antileishmanial activity against Leishmania donovani MHOM/SD/62/1S-CL2D; type: functional, organism-based
In short: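 Axenic amastigotes (MHOM/SD/62/1S-CL2_D) adapted from promastigotes and grown in amastigote medium at 37 °C. 6 × 10⁴ parasites per well were exposed to 2-fold serial dilutions for 72 h at 37 °C in humidified 5% CO₂. Growth was read with tetrazolium CellTiter reagent as absorbance at 490 nm. IC50 came from a four-parameter dose–response fit; duplicate determinations were averaged.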

[4] = tested on: Trypanosoma brucei rhodesiense; assay: Antitrypanosomal activity against Trypanosoma brucei rhodesiense STIB900 infected in NMRI mouse assessed as mean parasitemia relaps day at 5 mg/kg, ip; type: functional; settings: route intraperitoneal
In short: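 Female NMRI mice infected ip with 2 × 10⁴ STIB900 bloodstream forms. Groups of four dosed ip daily on days 3–6 postinfection; compounds in DMSO diluted with water to 10% final DMSO. Untreated infected controls. Tail-blood parasitaemia checked on days 7 and 10, twice weekly to day 30, then weekly to day 60. Relapse day recorded for mean relapse day; cure means parasite-free survival to day 60.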

[5] = Selectivity index, ratio of IC50 for rat L6 cells to IC50 for Leishmania donovani MHOM/SD/62/1S-CL2D; type: toxicity, cell-based; settings: read-out: Ratio IC50; in short: as §1

Compound	selectivity ratio [1]	IC50 (L6) [µM]	selectivity ratio [2]	IC50 [3] [µM]	IC50 (Plasmodium falciparum) [µM]	IC50 (Leishmania donovani) [µM]	Activity [4] [days]	selectivity ratio [5]
CC(C)NC(=N)c1cccc(-c2cn(-c3cccc(C(=N)NC(C)C)c3)nn2)c1	> 12	> 184	> 1560	14.8	0.118	> 100	–	–
CC(C)NC(=N)c1ccc(-c2cn(-c3cc(C(=N)NC(C)C)ccc3O)nn2)cc1	> 11	> 170	> 32	15.1	5.27	> 100	–	–
c1cc(C2=NCCN2)cc(-c2cn(-c3ccc(C4=NCCN4)cc3)nn2)c1	635	127	1510	0.2	0.084	> 100	–	–
CC(C)NC(=N)c1ccc(-c2cn(-c3ccc(C(=N)NC(C)C)cc3O)nn2)cc1	> 129	> 178	> 223	1.38	0.8	> 100	–	–
CC(C)NC(=N)c1cccc(-n2cc(-c3ccc(C(=N)NC(C)C)cc3O)nn2)c1.Cl.Cl	> 2270	> 175	> 3570	0.077	0.049	> 100	18	–
COc1ccc(C(=N)NC(C)C)cc1-n1cc(-c2ccc(C(=N)NC(C)C)cc2)nn1	> 387	> 173	> 887	0.447	0.195	> 100	–	–
CC(C)NC(=N)c1ccc(-c2cn(-c3cccc(C(=N)NC(C)C)c3)nn2)cc1	418	193	4490	0.462	0.043	58	–	3
Oc1cc(C2=NCCN2)ccc1-n1cc(-c2cccc(C3=NCCN3)c2)nn1	> 17	> 187	> 1180	11.1	0.159	> 100	–	–
N=C(N)c1ccc(-c2cn(-c3cc(C(=N)N)ccc3O)nn2)cc1	> 31	> 203	> 165	6.64	1.23	> 100	–	–
COc1cc(C(=N)NC(C)C)ccc1-n1cc(-c2ccc(C(=N)NC(C)C)cc2)nn1	> 500	> 164	> 8630	0.328	0.019	> 100	–	–
COc1cc(C(=N)NC(C)C)ccc1-n1cc(-c2cccc(C(=N)NC(C)C)c2)nn1	> 81	> 159	> 2890	1.96	0.055	> 100	–	–
COc1ccc(C2=NCCN2)cc1-n1cc(-c2cccc(C3=NCCN3)c2)nn1	> 22	> 172	> 5730	7.83	0.03	> 100	–	–
COc1ccc(C(=N)N)cc1-c1cn(-c2cccc(C(=N)N)c2)nn1	> 121	> 200	> 8330	1.65	0.024	> 100	–	–
CC(C)NC(=N)c1ccc(-n2cc(-c3cccc(C(=N)NC(C)C)c3)nn2)cc1	> 353	> 190	> 5000	0.539	0.038	> 100	–	–
Oc1ccc(C2=NCCN2)cc1-n1cc(-c2ccc(C3=NCCN3)cc2)nn1	> 9	> 175	> 198	19.6	0.885	> 100	–	–
Oc1cc(C2=NCCN2)ccc1-c1cn(-c2cccc(C3=NCCN3)c2)nn1	> 302	> 183	> 11400	0.606	0.016	> 100	–	–
COc1cc(C2=NCCN2)ccc1-c1cn(-c2cccc(C3=NCCN3)c2)nn1	> 43	> 172	> 2690	4.02	0.064	> 100	–	–
COc1cc(C2=NCCN2)ccc1-c1cn(-c2ccc(C3=NCCN3)cc2)nn1	1220	142	12900	0.116	0.011	> 100	–	–

Compound	selectivity ratio [1]	IC50 (L6) [µM]	selectivity ratio [2]	IC50 [3] [µM]	IC50 (Plasmodium falciparum) [µM]	IC50 (Leishmania donovani) [µM]	Activity [4] [days]	selectivity ratio [5]
COc1cc(C2=NCCN2)ccc1-n1cc(-c2cccc(C3=NCCN3)c2)nn1	> 93	> 173	> 2980	1.87	0.058	> 100	–	–
CC(C)NC(=N)c1cccc(-c2cn(-c3cc(C(=N)NC(C)C)ccc3O)nn2)c1	> 12	> 167	> 226	13.9	0.739	> 100	–	–
CC(C)NC(=N)c1cccc(-n2cc(-c3cc(C(=N)NC(C)C)ccc3O)nn2)c1	> 16	> 170	> 742	10.9	0.229	> 100	–	–
Oc1ccc(C2=NCCN2)cc1-c1cn(-c2cccc(C3=NCCN3)c2)nn1	> 16	> 183	> 3520	11.7	0.052	> 100	–	–
COc1cc(C2=NCCN2)ccc1-n1cc(-c2ccc(C3=NCCN3)cc2)nn1	> 261	> 176	> 10400	0.675	0.017	> 100	–	–
c1cc(C2=NCCN2)cc(-c2cn(-c3cccc(C4=NCCN4)c3)nn2)c1	> 14	> 197	> 540	14.1	0.365	> 100	–	–
COc1ccc(C(=N)NC(C)C)cc1-c1cn(-c2cccc(C(=N)NC(C)C)c2)nn1	> 141	> 176	> 1660	1.25	0.106	> 100	–	–
CC(C)NC(=N)c1cccc(-c2cn(-c3ccc(C(=N)NC(C)C)cc3O)nn2)c1	> 10	> 187	> 157	18.7	1.19	> 100	–	–
COc1ccc(C2=NCCN2)cc1-n1cc(-c2ccc(C3=NCCN3)cc2)nn1	> 1050	> 170	> 7730	0.162	0.022	> 100	–	–
c1cc(C2=NCCN2)cc(-n2cc(-c3ccc(C4=NCCN4)cc3)nn2)c1	289	133	1400	0.461	0.095	> 100	–	–
COc1ccc(C(=N)NC(C)C)cc1-c1cn(-c2ccc(C(=N)NC(C)C)cc2)nn1	> 2300	> 177	> 6810	0.077	0.026	> 100	–	–
N=C(N)c1ccc(-c2cn(-c3ccc(C(=N)N)cc3O)nn2)cc1	> 431	> 216	> 1270	0.501	0.17	> 100	–	–
COc1cc(C(=N)NC(C)C)ccc1-c1cn(-c2ccc(C(=N)NC(C)C)cc2)nn1	> 826	> 166	> 12800	0.201	0.013	> 100	–	–
N=C(N)c1cccc(-c2cn(-c3cc(C(=N)N)ccc3O)nn2)c1	> 4	> 209	> 23	49.6	8.93	> 100	–	–
Oc1cc(C2=NCCN2)ccc1-n1cc(-c2ccc(C3=NCCN3)cc2)nn1	> 198	> 198	> 4830	0.998	0.041	> 100	–	–
COc1cc(C(=N)NC(C)C)ccc1-c1cn(-c2cccc(C(=N)NC(C)C)c2)nn1	> 242	> 170	> 5000	0.703	0.034	32	–	> 5
COc1ccc(C(=N)NC(C)C)cc1-n1cc(-c2cccc(C(=N)NC(C)C)c2)nn1	13	131	1050	10.1	0.125	> 100	–	–
Oc1ccc(C2=NCCN2)cc1-n1cc(-c2cccc(C3=NCCN3)c2)nn1	> 2	> 174	> 535	102	0.325	> 100	–	–
